Among the data in ChEMBL document CHEMBL5357042, “Discovery of imidazo[1,2-b]pyridazine-containing TAK1 kinase inhibitors with excellent activities against multiple myeloma” (RSC Med Chem, 2024) are inhibition, IC50 and GI50 values, retold here.

Experiment [1] deals with T1, Mitogen-activated protein kinase kinase kinase 7 (Homo sapiens) (UniProt O43318).
T1 sequence (whole entry): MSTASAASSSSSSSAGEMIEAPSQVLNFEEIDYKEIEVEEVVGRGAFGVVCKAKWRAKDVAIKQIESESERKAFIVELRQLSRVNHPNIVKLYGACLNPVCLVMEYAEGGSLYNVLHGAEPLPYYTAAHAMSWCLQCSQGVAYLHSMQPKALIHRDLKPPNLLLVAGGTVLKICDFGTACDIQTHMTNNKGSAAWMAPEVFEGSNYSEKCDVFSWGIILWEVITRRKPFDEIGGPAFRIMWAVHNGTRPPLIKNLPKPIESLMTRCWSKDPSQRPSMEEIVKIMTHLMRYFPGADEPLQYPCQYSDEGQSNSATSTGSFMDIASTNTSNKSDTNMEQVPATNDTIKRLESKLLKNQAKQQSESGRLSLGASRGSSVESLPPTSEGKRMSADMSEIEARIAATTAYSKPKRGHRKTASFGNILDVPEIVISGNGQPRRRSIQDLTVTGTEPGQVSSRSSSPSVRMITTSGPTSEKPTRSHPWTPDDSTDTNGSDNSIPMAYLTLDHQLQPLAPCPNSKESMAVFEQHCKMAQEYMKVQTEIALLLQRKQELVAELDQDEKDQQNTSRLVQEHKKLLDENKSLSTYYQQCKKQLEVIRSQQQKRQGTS
Kind of experiment: Inhibition of TAK1 (unknown origin) at 20 nM by ADP-Glo kinase assay.

Experiment [2] deals with RAC-alpha serine/threonine-protein kinase (Homo sapiens) (UniProt P31749). Kind of experiment: Inhibition of human wild type partial length AKT1 expressed in bacterial expression system at 50 to 500 nM by KinomeScan analysis. The following applies: dose 50-500 nM.
Experiment [3] deals with Tyrosine-protein kinase ZAP-70 (Homo sapiens) (UniProt P43403). Kind of experiment: Inhibition of human wild type partial length ZAP70 (20 to 299 residues) expressed in mammalian expression system at 50 to 500 nM by KinomeScan analysis. The following applies: dose 50-500 nM.
Chain of Tyrosine-protein kinase ZAP-70 (Homo sapiens) (P43403 whole entry, the tested form may be a part): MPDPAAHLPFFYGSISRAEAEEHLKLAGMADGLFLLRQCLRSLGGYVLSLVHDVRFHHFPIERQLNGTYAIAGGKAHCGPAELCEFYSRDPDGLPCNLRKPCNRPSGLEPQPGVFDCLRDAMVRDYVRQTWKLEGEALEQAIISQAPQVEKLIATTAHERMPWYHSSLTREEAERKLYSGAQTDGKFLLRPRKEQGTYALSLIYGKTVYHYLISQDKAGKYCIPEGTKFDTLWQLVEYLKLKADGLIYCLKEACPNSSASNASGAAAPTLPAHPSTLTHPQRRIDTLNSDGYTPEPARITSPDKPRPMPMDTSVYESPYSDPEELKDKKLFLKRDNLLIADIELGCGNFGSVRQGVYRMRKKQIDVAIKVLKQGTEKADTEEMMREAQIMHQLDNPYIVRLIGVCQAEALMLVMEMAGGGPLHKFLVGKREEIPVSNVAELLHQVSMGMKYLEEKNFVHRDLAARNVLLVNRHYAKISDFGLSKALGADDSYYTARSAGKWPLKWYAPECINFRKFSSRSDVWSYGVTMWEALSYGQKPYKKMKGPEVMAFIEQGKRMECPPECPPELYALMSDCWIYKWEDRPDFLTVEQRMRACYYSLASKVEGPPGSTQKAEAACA
The target in experiment [4] is Serine/threonine-protein kinase B-raf (Homo sapiens) (UniProt P15056). Kind of experiment: Inhibition of human wild type partial length BRAF (429 to 741 residues) expressed in mammalian expression system at 50 to 500 nM by KinomeScan analysis. The following applies: dose 50-500 nM.
Experiment [5] deals with cAMP-dependent protein kinase catalytic subunit alpha (Homo sapiens) (UniProt P17612). Kind of experiment: Inhibition of human wild type partial length PKAC-alpha (10 to 351 residues) expressed in bacterial expression system at 50 to 500 nM by KinomeScan analysis. Conditions: dose 50-500 nM.
For experiment [6], the target named is Tyrosine-protein kinase JAK2 (Homo sapiens) (UniProt O60674). Kind of experiment: Inhibition of human wild type partial length JAK2 (829 to 1132 residues) expressed in mammalian expression system at 50 to 500 nM by KinomeScan analysis. Conditions: dose 50-500 nM.
For experiment [7], the target named is Fibroblast growth factor receptor 2 (Homo sapiens) (UniProt P21802). Kind of experiment: Inhibition of human wild type partial length FGFR2 (457 to 769 residues) expressed in bacterial expression system at 50 to 500 nM by KinomeScan analysis. The following applies: dose 50-500 nM.
Chain of Fibroblast growth factor receptor 2 (Homo sapiens) (P21802 22-821 limits assumed): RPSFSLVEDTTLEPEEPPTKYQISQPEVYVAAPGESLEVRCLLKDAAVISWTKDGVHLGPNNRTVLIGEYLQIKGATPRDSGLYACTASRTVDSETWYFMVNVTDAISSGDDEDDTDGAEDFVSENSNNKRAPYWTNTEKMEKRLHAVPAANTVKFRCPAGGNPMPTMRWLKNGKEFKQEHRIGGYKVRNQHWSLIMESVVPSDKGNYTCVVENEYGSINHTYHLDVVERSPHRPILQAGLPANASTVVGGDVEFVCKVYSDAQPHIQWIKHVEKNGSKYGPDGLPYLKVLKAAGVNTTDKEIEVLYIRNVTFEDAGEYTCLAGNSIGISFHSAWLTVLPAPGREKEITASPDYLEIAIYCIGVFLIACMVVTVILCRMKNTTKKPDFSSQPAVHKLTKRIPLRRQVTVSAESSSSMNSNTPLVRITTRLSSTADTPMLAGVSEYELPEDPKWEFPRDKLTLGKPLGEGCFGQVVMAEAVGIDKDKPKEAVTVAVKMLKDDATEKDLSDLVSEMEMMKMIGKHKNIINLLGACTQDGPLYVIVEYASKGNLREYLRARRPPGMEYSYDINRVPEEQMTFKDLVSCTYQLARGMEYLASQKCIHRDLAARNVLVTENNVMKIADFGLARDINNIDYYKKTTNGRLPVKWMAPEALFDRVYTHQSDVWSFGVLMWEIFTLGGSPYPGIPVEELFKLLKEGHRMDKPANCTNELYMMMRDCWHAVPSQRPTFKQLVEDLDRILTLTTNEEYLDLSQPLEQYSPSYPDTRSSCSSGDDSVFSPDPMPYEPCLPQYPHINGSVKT
The target of experiment [8] is RAC-beta serine/threonine-protein kinase (Homo sapiens) (UniProt P31751). Kind of experiment: Inhibition of human wild type partial length AKT2 expressed in bacterial expression system at 50 to 500 nM by KinomeScan analysis. Conditions: dose 50-500 nM.
Chain of RAC-beta serine/threonine-protein kinase (Homo sapiens) (P31751 whole entry, the tested form may be a part): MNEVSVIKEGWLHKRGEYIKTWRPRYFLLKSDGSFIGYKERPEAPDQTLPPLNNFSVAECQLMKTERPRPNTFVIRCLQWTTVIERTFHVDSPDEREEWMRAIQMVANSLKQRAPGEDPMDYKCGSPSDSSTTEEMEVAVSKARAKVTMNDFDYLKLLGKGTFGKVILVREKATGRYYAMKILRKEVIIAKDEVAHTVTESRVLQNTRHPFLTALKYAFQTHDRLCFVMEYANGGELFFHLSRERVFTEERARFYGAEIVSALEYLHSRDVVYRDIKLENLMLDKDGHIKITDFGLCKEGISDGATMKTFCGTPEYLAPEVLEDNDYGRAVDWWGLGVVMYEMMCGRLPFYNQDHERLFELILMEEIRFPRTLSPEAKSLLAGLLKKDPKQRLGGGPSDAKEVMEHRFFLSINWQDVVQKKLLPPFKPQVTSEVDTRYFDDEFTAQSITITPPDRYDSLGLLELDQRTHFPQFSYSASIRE
Experiment [9] addresses Platelet-derived growth factor receptor beta (Homo sapiens) (UniProt P09619). Kind of experiment: Inhibition of human wild type partial length PDGFRB (582 to 1009 residues) expressed in bacterial expression system at 50 to 500 nM by KinomeScan analysis. Conditions: dose 50-500 nM.
Experiment [10] has as its target Vascular endothelial growth factor receptor 2 (Homo sapiens) (UniProt P35968). Kind of experiment: Inhibition of human wild type partial length VEGFR2 (787 to 1253 residues) expressed in mammalian expression system at 50 to 500 nM by KinomeScan analysis. Conditions: dose 50-500 nM.
Experiment [11] concerns the target Epidermal growth factor receptor (Homo sapiens) (UniProt P00533). Kind of experiment: Inhibition of human wild type partial length EGFR (669 to 1011 residues) expressed in bacterial expression system at 50 to 500 nM by KinomeScan analysis. The following applies: dose 50-500 nM.
Experiment [12] has as its target Fibroblast growth factor receptor 3 (Homo sapiens) (UniProt P22607). Kind of experiment: Inhibition of human wild type partial length FGFR3 (442 to 771 residues) expressed in bacterial expression system at 50 to 500 nM by KinomeScan analysis. Conditions: dose 50-500 nM.
The target of experiment [13] is Platelet-derived growth factor receptor alpha (Homo sapiens) (UniProt P16234). Kind of experiment: Inhibition of human wild type partial length PDGFRA (575 to 1002 residues) expressed in mammalian expression system at 50 to 500 nM by KinomeScan analysis. Conditions: dose 50-500 nM.
Chain of Platelet-derived growth factor receptor alpha (Homo sapiens) (P16234 whole entry, the tested form may be a part): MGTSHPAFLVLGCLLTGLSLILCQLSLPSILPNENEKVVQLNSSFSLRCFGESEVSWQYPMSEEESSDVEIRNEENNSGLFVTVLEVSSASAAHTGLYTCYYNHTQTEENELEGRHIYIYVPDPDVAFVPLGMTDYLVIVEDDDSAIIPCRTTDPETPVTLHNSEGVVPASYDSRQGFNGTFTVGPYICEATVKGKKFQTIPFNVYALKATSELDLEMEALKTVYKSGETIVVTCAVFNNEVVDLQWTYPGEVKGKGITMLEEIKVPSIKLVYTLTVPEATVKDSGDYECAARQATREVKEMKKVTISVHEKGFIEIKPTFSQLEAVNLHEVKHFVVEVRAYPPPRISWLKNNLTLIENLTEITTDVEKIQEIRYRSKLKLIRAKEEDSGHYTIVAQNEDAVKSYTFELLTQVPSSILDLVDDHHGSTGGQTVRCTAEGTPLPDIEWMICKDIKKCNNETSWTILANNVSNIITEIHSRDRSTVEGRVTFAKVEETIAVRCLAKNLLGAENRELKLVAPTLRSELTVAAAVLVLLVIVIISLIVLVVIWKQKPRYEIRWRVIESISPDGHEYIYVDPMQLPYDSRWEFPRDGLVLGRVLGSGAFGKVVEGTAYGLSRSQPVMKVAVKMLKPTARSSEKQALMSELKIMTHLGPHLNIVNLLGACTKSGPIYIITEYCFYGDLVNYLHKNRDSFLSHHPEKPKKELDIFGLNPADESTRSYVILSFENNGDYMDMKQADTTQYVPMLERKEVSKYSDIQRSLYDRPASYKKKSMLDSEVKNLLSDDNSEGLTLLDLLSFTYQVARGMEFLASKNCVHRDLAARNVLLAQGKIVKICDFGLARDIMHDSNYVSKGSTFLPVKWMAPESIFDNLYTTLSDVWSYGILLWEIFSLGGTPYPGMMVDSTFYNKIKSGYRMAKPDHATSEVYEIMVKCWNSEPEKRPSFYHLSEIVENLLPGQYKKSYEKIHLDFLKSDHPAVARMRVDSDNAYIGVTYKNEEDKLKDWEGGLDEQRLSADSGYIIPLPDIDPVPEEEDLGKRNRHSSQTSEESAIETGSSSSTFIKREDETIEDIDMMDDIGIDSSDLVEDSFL
Experiment [14] concerns the target Mitogen-activated protein kinase kinase kinase 7 (Mus musculus) (UniProt Q62073). Kind of experiment: Inhibition of TAK1 in mouse MPC-11 cells assessed as reduction in TAK1 phosphorylation at Ser412 residue at 0.1 to 0.5 uM incubated for 48 hrs by Western blot analysis. It counts as cell-based. The following applies: dose 0.1-0.5 µM. In a few lines: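 MPC-11 cells (0.5–1 × 10⁶/well) seeded, treated after 24 h for 48 h; DMSO control. BCA protein quantitation, 10% SDS-PAGE, PVDF; pTAK1, TAK1, β-actin antibodies overnight 4 °C, HRP secondaries 2 h 24 °C, chemiluminescence. Bands quantified relative to actin; duplicates, mean and standard deviation.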
A general note: Immunoblotting shows a protein as a band on a membrane.

The target in experiment [15] is Mitogen-activated protein kinase kinase kinase 7 (Homo sapiens, UniProt O43318). Kind of experiment: Inhibition of human TAK1 using casein as substrate in presence of [gamma-33P]-ATP by radiometric hotspot kinase assay.
A further experiment relates to NCI-H929. Kind of experiment: Cytotoxicity against human NCI-H929 cells assessed as reduction in cell viability incubated for 72 hrs by CellTiter-Blue assay. It counts as functional. An outline of the steps: (§1)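 H929 (RPMI, 10% heat-inactivated FBS) or MPC-11 (DMEM, 10% FBS) cells, under 10 passages, 37 °C, 5% CO₂; 4–5 × 10³ cells/well seeded, 24 h, then compound at various concentrations for 72 h. CellTiter-Blue added for 3 h, fluorescence ex/em 560/590 nm. Normalized to DMSO-treated cells; triplicate, mean and standard deviation.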
A general note: The colour change of resazurin is a common sign of viable cells or microbes.

Experiment [16] addresses Aurora kinase A (Homo sapiens) (UniProt O14965). Kind of experiment: Inhibition of human wild type partial length Aurora A (122 to 401 residues) expressed in mammalian expression system at 50 to 500 nM by KinomeScan analysis. The following applies: dose 50-500 nM.
For experiment [17], the target named is Mast/stem cell growth factor receptor Kit (Homo sapiens) (UniProt P10721). Kind of experiment: Inhibition of human wild type partial length c-Kit (545 to 952 residues) expressed in mammalian expression system at 50 to 500 nM by KinomeScan analysis. Conditions: dose 50-500 nM.
Chain of Mast/stem cell growth factor receptor Kit (Homo sapiens) (P10721 whole entry, the tested form may be a part): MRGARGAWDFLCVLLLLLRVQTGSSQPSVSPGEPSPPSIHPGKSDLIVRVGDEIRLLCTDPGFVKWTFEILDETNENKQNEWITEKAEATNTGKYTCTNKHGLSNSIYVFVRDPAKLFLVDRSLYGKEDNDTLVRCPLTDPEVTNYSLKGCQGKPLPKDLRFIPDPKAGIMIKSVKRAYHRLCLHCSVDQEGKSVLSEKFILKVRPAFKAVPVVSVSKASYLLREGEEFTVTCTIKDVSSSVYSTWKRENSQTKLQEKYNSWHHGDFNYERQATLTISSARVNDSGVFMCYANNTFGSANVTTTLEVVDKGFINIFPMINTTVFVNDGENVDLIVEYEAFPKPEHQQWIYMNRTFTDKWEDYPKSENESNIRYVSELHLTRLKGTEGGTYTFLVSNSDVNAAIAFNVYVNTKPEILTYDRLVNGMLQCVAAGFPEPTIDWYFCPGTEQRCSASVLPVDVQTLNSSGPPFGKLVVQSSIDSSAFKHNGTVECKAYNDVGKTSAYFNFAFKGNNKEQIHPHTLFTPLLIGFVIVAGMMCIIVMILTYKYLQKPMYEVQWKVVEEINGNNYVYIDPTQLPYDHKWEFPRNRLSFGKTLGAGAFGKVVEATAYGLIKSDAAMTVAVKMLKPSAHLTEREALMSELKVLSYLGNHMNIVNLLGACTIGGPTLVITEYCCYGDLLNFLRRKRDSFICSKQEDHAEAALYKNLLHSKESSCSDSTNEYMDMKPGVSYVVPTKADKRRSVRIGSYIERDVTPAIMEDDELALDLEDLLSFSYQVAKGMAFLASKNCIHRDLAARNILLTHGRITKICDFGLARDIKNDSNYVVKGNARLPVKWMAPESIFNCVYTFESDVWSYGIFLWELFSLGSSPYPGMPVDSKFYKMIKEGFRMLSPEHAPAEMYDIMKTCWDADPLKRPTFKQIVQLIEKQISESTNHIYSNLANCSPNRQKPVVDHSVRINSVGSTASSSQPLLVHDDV
The next experiment relates to MPC-11. Kind of experiment: Cytotoxicity against mouse MPC-11 cells assessed as reduction in cell viability incubated for 72 hrs by CellTiter-Blue assay. It counts as functional. In a few lines:
as §1

Experiment [18] concerns the target T1, Mitogen-activated protein kinase kinase kinase 7 (Homo sapiens). Kind of experiment: Inhibition of TAK1 (unknown origin) at 100 nM by ADP-Glo kinase assay. Background: ADP-Glo first removes unused ATP, then detects ADP through luciferase.
For experiment [19], the target named is Aurora kinase B (Homo sapiens) (UniProt Q96GD4). Kind of experiment: Inhibition of human wild type partial length Aurora B (25 to 303 residues) expressed in mammalian expression system at 50 to 500 nM by KinomeScan analysis. The following applies: dose 50-500 nM.
The target in experiment [20] is Proto-oncogene tyrosine-protein kinase receptor Ret (Homo sapiens) (UniProt P07949). Kind of experiment: Inhibition of human RET at 50 to 500 nM by KinomeScan analysis. Conditions: dose 50-500 nM.
Experiment [21] concerns the target T1, Mitogen-activated protein kinase kinase kinase 7 (Homo sapiens). Kind of experiment: Inhibition of TAK1 (unknown origin) at 500 nM by ADP-Glo kinase assay.

Activity calls are given as the source filed them. The rule behind the calls is not given here.

Chain of Platelet-derived growth factor receptor beta (Homo sapiens) (P09619 whole entry, the tested form may be a part): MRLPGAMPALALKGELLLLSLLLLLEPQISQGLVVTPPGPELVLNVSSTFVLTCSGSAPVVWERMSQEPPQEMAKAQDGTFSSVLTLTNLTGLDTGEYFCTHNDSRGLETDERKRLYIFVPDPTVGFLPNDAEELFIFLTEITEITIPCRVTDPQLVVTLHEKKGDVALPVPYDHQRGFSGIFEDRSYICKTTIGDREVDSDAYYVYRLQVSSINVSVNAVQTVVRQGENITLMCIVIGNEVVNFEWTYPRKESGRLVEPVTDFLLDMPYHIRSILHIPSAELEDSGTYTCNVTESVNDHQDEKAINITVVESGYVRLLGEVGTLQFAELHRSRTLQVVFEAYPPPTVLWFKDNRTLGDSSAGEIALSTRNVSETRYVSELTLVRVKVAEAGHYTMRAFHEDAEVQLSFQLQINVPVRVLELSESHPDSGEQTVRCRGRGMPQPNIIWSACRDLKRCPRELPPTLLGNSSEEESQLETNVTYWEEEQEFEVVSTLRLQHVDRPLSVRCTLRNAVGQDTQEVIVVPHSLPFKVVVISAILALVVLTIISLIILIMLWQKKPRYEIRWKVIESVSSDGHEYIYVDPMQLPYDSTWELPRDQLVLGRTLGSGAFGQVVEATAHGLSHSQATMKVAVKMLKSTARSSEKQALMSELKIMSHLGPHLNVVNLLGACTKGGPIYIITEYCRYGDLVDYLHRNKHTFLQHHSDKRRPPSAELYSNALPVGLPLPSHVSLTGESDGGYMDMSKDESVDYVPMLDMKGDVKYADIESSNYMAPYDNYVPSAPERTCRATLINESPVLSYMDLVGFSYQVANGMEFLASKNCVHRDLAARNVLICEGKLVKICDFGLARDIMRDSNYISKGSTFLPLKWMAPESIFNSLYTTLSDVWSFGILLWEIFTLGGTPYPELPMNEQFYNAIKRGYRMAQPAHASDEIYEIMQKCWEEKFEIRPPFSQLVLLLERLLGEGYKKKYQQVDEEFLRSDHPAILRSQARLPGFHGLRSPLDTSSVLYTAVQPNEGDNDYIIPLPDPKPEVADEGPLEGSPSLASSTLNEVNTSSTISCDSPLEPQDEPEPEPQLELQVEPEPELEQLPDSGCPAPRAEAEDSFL

In general, inhibition refers to how much of the control response was suppressed. The term IC50 denotes the concentration that gives 50% inhibition. Usually GI50 stands for the concentration at which growth is held to half of that of the control. `C[C@@H]1CN(c2ccc3ncc(-c4ccc5[nH]nc(C6CC6)c5c4)n3n2)C[C@H](C)O1`: the figures for the inhibition in experiment [1], in [18] and in [21] were > 50%, > 50% and 100%, respectively. Moreover, the inhibition entry in experiment [2], in [3], in experiment [4], in experiment [5], in experiment [6] and in [7] was “Active” each time. Moreover, the inhibition entry in experiment [8], in [9], in [10], in experiment [11], in experiment [12] and in experiment [13] was “Active” throughout. The inhibition result in [14], in [16], in experiment [17], in [19] and in experiment [20] was “Active” throughout. Further, the IC50 in experiment [15] was found to be 55 nM. Besides, the GI50 came to 43 nM in the experiment with NCI-H929 and 41 nM in the experiment on MPC-11.
